In the library only some 1.5% were active in any assay of this set; here they are far more common.
DAGLB inhibitor = blocks human DAGLB lipase activity. Q8NCG7. HEK293T DAGLB membrane lysate, EnzChek fluorogenic substrate. inhibition, % at 5.17 µM. hit rate 0.059% among 340,000; in the data active = inhibition above about 34%;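 note: 0% = enzyme with vehicle and 100% = wells lacking enzyme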
TCR CD3 inh = human TCR-CD3 binding inhibition. TAMRA-labeled TCR probe fluorescence, biochemical. inhibition, % at 9.4 µM. hit rate 0.37% among 360,000. AID 651800;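 note: recombinant mutant TCR 2C K166C tagged with TAMRA read by polarization; 0% = receptor in buffer alone and 100% = receptor with positive control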
SIAE inh = inhibitors of human sialic acid acetylesterase SIAE | Q9HAT2 | SIAE FP-Rh probe binding, fluorescence polarization | inhibition, % at 9.66 µM | hit rate 0.69% among 370,000 | AID 1053197;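 active = inhibition above a cutoff: mean of compounds within the control limits plus 3 SD of those, cut at about 17% in these data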;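 note: 0% = plate median of compound wells and 100% = probe without SIAE protein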
mABHD4 FP = inhibitors of mouse ABHD4 | Q8VD66 | AID 720543 | hit rate 0.54% among 370,000 | purified mABHD4, FP-Rh probe fluorescence polarization | inhibition, % at 8.92 µM;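 active = inhibition exceeding the mean over every tested compound plus 3 SD, cut at about 30% in these data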;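 note: 0% = plate median of compound wells and 100% = S159A mutant with DMSO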
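System: mouse ABHD4 enzyme, wild type / Medium: HEPES pH 7.0, NaCl, Pluronic buffer / Reagent: FP-Rh activity-based fluorescent probe / Control set: S159A mutant high control, sample median low control / Detection: fluorescence polarization with parallel and perpendicular emission, 525/598 nm / Schedule: 45 min + 60 min at 25 °C / Compound dosing: 8.92 µM, single dose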
HTRA1 inh = HTRA1 (human) protease inhibition; hit rate 0.5% among 340,000; inhibition, % at 5.96 µM; recombinant HTRA1, FP-rhodamine activity-based probe, fluorescence polarization; in the data active = inhibition above about 36%;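 note: 0% = enzyme with DMSO and 100% = wells lacking enzyme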
Target sequence (Q92743 whole entry, looked up): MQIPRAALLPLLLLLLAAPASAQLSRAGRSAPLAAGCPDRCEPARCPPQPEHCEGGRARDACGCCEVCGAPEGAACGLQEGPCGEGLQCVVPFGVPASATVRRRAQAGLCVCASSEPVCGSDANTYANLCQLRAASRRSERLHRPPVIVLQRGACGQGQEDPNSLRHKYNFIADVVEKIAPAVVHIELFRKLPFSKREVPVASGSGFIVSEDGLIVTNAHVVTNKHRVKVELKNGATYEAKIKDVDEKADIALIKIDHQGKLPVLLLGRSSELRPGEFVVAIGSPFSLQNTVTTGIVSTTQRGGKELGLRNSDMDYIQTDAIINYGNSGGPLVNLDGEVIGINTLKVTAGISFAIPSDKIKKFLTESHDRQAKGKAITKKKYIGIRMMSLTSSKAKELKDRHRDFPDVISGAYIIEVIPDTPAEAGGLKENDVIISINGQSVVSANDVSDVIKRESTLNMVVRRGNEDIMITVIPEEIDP
BSA TAMRA ctr = counter-screen for TCR-CD3 interaction inhibitors: BSA probe. shares compounds with TCR CD3 inh. TAMRA-labeled BSA probe fluorescence counterscreen. inhibition, % at 9.4 µM. hit rate 10% among 1,200. AID 652035; in the data active = inhibition above about 23%;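 note: 0% = buffer low control and 100% = reference high control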
TCR-CD3 inh conf = TCR-CD3 interaction inhibition, confirmation; AID 652036; inhibition, % at 9.4 µM; shares compounds with TCR CD3 inh; TAMRA-labeled TCR probe fluorescence binding assay; hit rate 48% among 1,200
* marks the source's active call; other numbers are inactive results. Cut-off read from the data, not from the text of the source, unless noted: active = inhibition above about 19%; inactive = the rest.

Screening N=c1c(C(=O)NC2CCCCC2)cc2c(=O)n3ccccc3nc2n1Cc1ccccc1 returned DAGLB inhibitor -0.9, TCR CD3 inh -0.6, SIAE inh 1.2, mABHD4 FP 9.4 and HTRA1 inh -5.4.
For CCOc1cc(C(N)=O)cc(Br)c1OCC the results were DAGLB inhibitor 0.8, TCR CD3 inh 11.1, SIAE inh 10.0, mABHD4 FP -0.3 and HTRA1 inh -2.8.
Screening CC(=O)Nc1cccc2ccc(O)cc12 returned DAGLB inhibitor 0.6, TCR CD3 inh 6.2, SIAE inh -7.5, mABHD4 FP 16.2 and HTRA1 inh 13.8.
C[C@H](CO)N1C[C@H](C)[C@@H](CN(C)S(C)(=O)=O)OCc2cn(nn2)CCCC1=O was read as TCR CD3 inh 1.9, SIAE inh 0.0 and mABHD4 FP -1.5.
For O=C(NNC(=O)c1cc(Cl)ccc1O)c1cccs1 the results were DAGLB inhibitor 6.2, TCR CD3 inh 24.8*, SIAE inh -0.1, mABHD4 FP 14.6, HTRA1 inh 21.1, BSA TAMRA ctr -14.8 and TCR-CD3 inh conf 19.3*.
Cc1cccc(C)c1NC(=O)[C@H]1CC(=O)O[C@@H]1c1ccccc1 was read as SIAE inh -1.9 and mABHD4 FP -1.8.
`CN1CCC(OC(c2ccccc2)c2ccc(Cl)cc2)C1` (configuration not stated) gave DAGLB inhibitor -0.2, TCR CD3 inh 30.7*, SIAE inh 2.5, mABHD4 FP 3.7, HTRA1 inh 3.9, BSA TAMRA ctr -3.1 and TCR-CD3 inh conf 2.5.
`C=CCc1cccc2cc(C(=O)NNC(=O)CC#N)c(=O)oc12` gave DAGLB inhibitor 3.4, TCR CD3 inh 28.6*, SIAE inh 2.8, mABHD4 FP -2.8, HTRA1 inh 3.5, BSA TAMRA ctr 0.8 and TCR-CD3 inh conf 15.2.
For Cc1cc2cc(CNC(=O)c3ccc(Br)o3)ccc2n1C the results were DAGLB inhibitor 1.7, TCR CD3 inh 22.5*, SIAE inh -2.8, mABHD4 FP -7.3, HTRA1 inh -0.8, BSA TAMRA ctr 5.9 and TCR-CD3 inh conf 7.5.
`CCc1c(C)sc(NC(=O)OC)c1C(N)=O` gave DAGLB inhibitor 1.8, TCR CD3 inh 6.6, SIAE inh 7.0, mABHD4 FP -4.1 and HTRA1 inh -2.7.
`O=C(O)c1ccc(-c2cccc([N+](=O)[O-])c2)o1` gave DAGLB inhibitor -0.9, TCR CD3 inh -2.5, SIAE inh -3.2, mABHD4 FP 3.2 and HTRA1 inh -4.0.
Screening Nc1[nH]c(C(=O)c2ccccc2)c(-c2ccc([N+](=O)[O-])cc2)c1C(=O)NCCc1c[nH]c2ccccc12 returned TCR CD3 inh -6.0, SIAE inh 3.9 and mABHD4 FP 8.7.
NC(=O)c1c(N)[nH]c(C(=O)c2ccccc2)c1-c1ccc2ccccc2c1 was read as TCR CD3 inh 4.4, SIAE inh -3.5 and mABHD4 FP 8.0.
O=[n+]1c2c(n([O-])c3cc(F)c(N4CCCC4)cc31)CCCC2 was read as DAGLB inhibitor -12.3, TCR CD3 inh 23.2*, SIAE inh -1.9, mABHD4 FP 3.3, HTRA1 inh -2.1, BSA TAMRA ctr 29.5* and TCR-CD3 inh conf 27.6*.
For CC1NC(=S)N(Cc2ccccc2)C1=O (configuration not stated) the results were DAGLB inhibitor -0.3, TCR CD3 inh 22.4*, SIAE inh 4.3, mABHD4 FP 1.0, HTRA1 inh 4.3, BSA TAMRA ctr 1.4 and TCR-CD3 inh conf 16.3.
For S=c1[nH]nc(-c2n[nH]c3c2CCC3)n1/N=C/C=C/c1ccco1 the results were TCR CD3 inh 27.3*, SIAE inh 0.6, mABHD4 FP 14.2, BSA TAMRA ctr 9.0 and TCR-CD3 inh conf 10.8.
CC(=O)C1=C(C)N(Cc2ccc(F)cc2)C(=S)NC1c1cccc(F)c1 (configuration not stated) was read as TCR CD3 inh 0.4, SIAE inh -3.6 and mABHD4 FP 1.7.
NS(=O)(=O)c1cccc(NC(=O)COC(=O)c2cc(-c3ccc(Cl)cc3)nc3ccccc23)c1 was read as DAGLB inhibitor -1.8, TCR CD3 inh 81.2*, SIAE inh -145.7, mABHD4 FP -122.8, HTRA1 inh -121.3, BSA TAMRA ctr 19.5 and TCR-CD3 inh conf 35.4*.
O=C(Nc1ccc(Cl)cc1)Nc1ccc(Cl)c(Cl)c1 was read as TCR CD3 inh 22.1*, SIAE inh -28.6, mABHD4 FP -35.2, BSA TAMRA ctr 10.0 and TCR-CD3 inh conf 19.2*.
CN1CCc2cc(O)c(O)cc2C(c2ccccc2)C1 (configuration not stated) was read as DAGLB inhibitor 1.6, TCR CD3 inh 6.7, SIAE inh 5.6, mABHD4 FP 6.7 and HTRA1 inh 4.2.
Screening O=C(NNC(=O)C1CCN(S(=O)(=O)c2ccccc2)CC1)c1ccccc1O returned DAGLB inhibitor 0.9, TCR CD3 inh 47.3*, SIAE inh 3.7, mABHD4 FP 11.4, HTRA1 inh -2.5, BSA TAMRA ctr 5.5 and TCR-CD3 inh conf 39.7*.
Screening COc1ccccc1OCc1ccc(C(=O)Nc2ccncc2)o1 returned DAGLB inhibitor -2.0, TCR CD3 inh 31.6*, SIAE inh -5.3, mABHD4 FP -3.9, HTRA1 inh -3.7, BSA TAMRA ctr 2.9 and TCR-CD3 inh conf 0.8.
For CCCCCCCCNS(=O)(=O)CC1NCc2ccc(C)cc21 (configuration not stated) the results were SIAE inh 4.3 and mABHD4 FP -6.8.
`N#C/C(=C\c1ccncc1)c1nc2ccccc2o1` gave TCR CD3 inh 0.0, SIAE inh -6.8 and mABHD4 FP -2.1.
`Cc1ccc(O)c(-c2cc(C(=O)Nc3ccc(S(=O)(=O)Nc4nccc(C)n4)cc3)[nH]n2)c1` gave DAGLB inhibitor 5.4, TCR CD3 inh 59.6*, SIAE inh -26.5, mABHD4 FP -31.1, HTRA1 inh -34.7, BSA TAMRA ctr -7.6 and TCR-CD3 inh conf 31.8*.
For C/C(=N\NC(=O)c1nnn(-c2nonc2N)c1CN(C)c1ccccc1)c1ccccc1O the results were DAGLB inhibitor 6.2, TCR CD3 inh 40.9*, SIAE inh 2.7, mABHD4 FP -5.5, HTRA1 inh 29.0, BSA TAMRA ctr -1.8 and TCR-CD3 inh conf 29.4*.

Bioassay records deposited in PubChem by The Scripps Research Institute Molecular Screening Center.
